Data as given in ChEMBL document CHEMBL1152819, “Evaluation of hexadecyloxypropyl-9-R-[2-(Phosphonomethoxy)propyl]- adenine, CMX157, as a potential treatment for human immunodeficiency virus type 1 and hepatitis B virus infections” (Antimicrob Agents Chemother, 2007).

Legend:
[1] = Cytotoxicity against human PBMC by XTT assay; format: cell-based
Method in brief: (§1)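 Fresh human PBMCs, seronegative for HIV and HBV, infected with HIV-1 clade B HT/92/599. Antiviral read-out by reverse transcriptase reduction; cytotoxicity by XTT staining. EC50, CC50 and CC50/EC50 taken from data plots, given as mean ± standard deviation of triplicate determinations.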

[2] = AUC (0 to 24 hrs) in Sprague-Dawley rat at 100 mg/kg, po administered daily for 7 days measured on day 1; format: ADME, organism-based; design: time < 24 hr, dose 100 mg/kg, route oral; conditions: plasma
Method in brief: (§2)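 Sprague-Dawley rats, 8–12 weeks old, dosed orally once daily for 7 days and not fasted. Blood taken at 0.5, 1, 2, 4, 12 and 24 h after dosing on days 1 and 7, one rat/sex/time point. Plasma deproteinized, analyte separated by mixed-mode HPLC and quantified by MS/MS, LOQ 1 ng/ml, values below LOQ set to zero. Noncompartmental analysis: Tmax read from plotted data, AUC by linear-log trapezoidal rule.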

[3] = test system: Rattus norvegicus; experiment: Toxicity in Sprague-Dawley rat assessed as change in food consumption at 10 to 100 mg/kg, po administered daily for 7 days; format: organism-based; design: dose 10-100 mg/kg, route oral; conditions: in vivo, 168 h
Method in brief: (§3)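 Sprague-Dawley rats (3/sex/group), 8–12 weeks old, given vehicle or 10, 30 or 100 mg/kg/day orally once daily for 7 days. Mortality, morbidity, clinical observations, body weight and food consumption recorded daily.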

[4] = test system: Hepatitis B virus; experiment: Antiviral activity against HBV in human HepG2(2.2.15) cells assessed as viral DNA levels treated for 9 days measured after 24 hrs; format: functional, organism-based
Method in brief: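 Confluent 2.2.15 cells in RPMI 1640 with 2% FBS, given nine consecutive daily doses with daily medium change (six cultures per concentration on two replicate plates). HBV DNA quantified by blot hybridization 24 h after the last treatment.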

[5] = test system: Rattus norvegicus; experiment: Toxicity in Sprague-Dawley rat assessed as change in gross necroscopy at 10 to 100 mg/kg, po administered daily for 7 days; format: organism-based; design: dose 10-100 mg/kg, route oral; conditions: in vivo, 168 h
Method in brief: (§4)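 Sprague-Dawley rats (3/sex/group), 8–12 weeks old, given vehicle or 10, 30 or 100 mg/kg/day orally once daily for 7 days. Serum biochemistry, hematology and urinalysis done at day 7. At necropsy, control and high-dose rats examined grossly, organs weighed, and all tissues processed for histopathology.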

[6] = Cytotoxicity against human MT2 cells; format: cell-based
Method in brief: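 MT-2 cells in RPMI 1640 with 10% FBS and 10 mM HEPES, exposed to threefold serial drug dilutions. CC50 calculated from cell counts and viability.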

[7] = Selectivity index, ratio of CC50 for human MT2 cells to EC50 for HIV1 LAI; format: toxicity, cell-based; conditions: read-out: Ratio CC50/EC50
[8] = Elimination half life in Sprague-Dawley rat at 100 mg/kg, po administered daily for 7 days measured on day 7; format: ADME, organism-based; design: dose 100 mg/kg, route oral; conditions: in vivo, read-out: beta t1/2 (converted)
Method in brief: (§5)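 Oral once daily for 7 days, vehicle or 10, 30 or 100 mg/kg/day, Sprague-Dawley rats 8-12 weeks old, not fasted. Plasma sampled 0.5, 1, 2, 4, 12, 24 h after dosing on days 1 and 7 (1 rat/sex/time point). CMX157 and tenofovir measured by HPLC-MS/MS, LOQ 1 ng/ml (values below set to zero). Noncompartmental analysis; Cmax/Tmax by direct observation, AUC by linear-log trapezoidal rule.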

[9] = AUC (0 to 24 hrs) in Sprague-Dawley rat at 10 mg/kg, po administered daily for 7 days measured on day 1; format: ADME, organism-based; design: time < 24 hr, dose 10 mg/kg, route oral; conditions: plasma; method in brief: as §2
[10] = Selectivity index, ratio of CC50 for human PBMC to EC50 for HIV1 clade B HT/92/599 isolate; method in brief: as §1
[11] = test system: Rattus norvegicus; experiment: Toxicity in Sprague-Dawley rat assessed as microscopic lesions at 10 to 100 mg/kg, po administered daily for 7 days; format: organism-based; design: dose 10-100 mg/kg, route oral; conditions: in vivo, 168 h; method in brief: as §4
[12] = test system: Rattus norvegicus; experiment: Toxicity in Sprague-Dawley rat assessed as ophthalmological changes at 10 to 100 mg/kg, po administered daily for 7 days; format: organism-based; design: dose 10-100 mg/kg, route oral; conditions: in vivo, 168 h
[13] = Tmax in Sprague-Dawley rat at 30 mg/kg, po administered daily for 7 days measured on day 1; format: ADME, organism-based; design: dose 30 mg/kg, route oral; conditions: in vivo; method in brief: as §2
[14] = test system: Rattus norvegicus; experiment: Toxicity in Sprague-Dawley rat assessed as mortality at 10 to 100 mg/kg, po administered daily for 7 days; format: organism-based; design: dose 10-100 mg/kg, route oral; conditions: in vivo, 168 h; method in brief: as §3
[15] = test system: Human immunodeficiency virus 1; experiment: Antiviral activity against HIV1 LAI in human MT2 cells assessed as inhibition of p24 antigen production by ELISA; format: functional, organism-based; conditions: Human immunodeficiency virus 1, LAI
Method in brief: (§6)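 MT-2 cells in RPMI 1640 with 10% FBS and 10 mM HEPES, infected with HIV-1 LAI at MOI 0.001 TCID50/cell. Incubated with threefold serial dilutions, three wells per dilution. EC50 taken as the concentration inhibiting p24 antigen production by 50%.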

[16] = test system: Human immunodeficiency virus 1; experiment: Antiviral activity against HIV1 clade B HT/92/599 isolate in human PBMC assessed as reduction in reverse transcriptase; format: functional, organism-based; conditions: Human immunodeficiency virus 1, clade B; method in brief: as §1
[17] = test system: HepG2; experiment: Cytotoxicity against human HepG2 cells by MTS assay; format: cell-based; conditions: Homo sapiens, HepG2
Method in brief: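 Exponentially growing HepG2 cells (parent hepatoma line); cytostatic effect measured by MTS method.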

[18] = AUC (0 to 24 hrs) in Sprague-Dawley rat at 100 mg/kg, po administered daily for 7 days measured on day 7; format: ADME, organism-based; design: time < 24 hr, dose 100 mg/kg, route oral; conditions: plasma; method in brief: as §5
[19] = test system: Rattus norvegicus; experiment: Toxicity in Sprague-Dawley rat assessed as change in body weight at 10 to 100 mg/kg, po administered daily for 7 days; format: organism-based; design: dose 10-100 mg/kg, route oral; conditions: in vivo, 168 h; method in brief: as §3
[20] = AUC (0 to 24 hrs) in Sprague-Dawley rat at 30 mg/kg, po administered daily for 7 days measured on day 1; format: ADME, organism-based; design: time < 24 hr, dose 30 mg/kg, route oral; conditions: plasma; method in brief: as §2
[21] = test system: Rattus norvegicus; experiment: Toxicity in Sprague-Dawley rat assessed as change in erythrocyte morphology at 10 to 100 mg/kg, po administered daily for 7 days; format: organism-based; design: dose 10-100 mg/kg, route oral; conditions: in vivo, 168 h
[22] = test system: Rattus norvegicus; experiment: Toxicity in Sprague-Dawley rat assessed as hematological changes at 10 to 100 mg/kg, po administered daily for 7 days; format: organism-based; design: dose 10-100 mg/kg, route oral; conditions: in vivo, 168 h; method in brief: as §4
[23] = AUC (0 to 24 hrs) in Sprague-Dawley rat at 10 mg/kg, po administered daily for 7 days measured on day 7; format: ADME, organism-based; design: time < 24 hr, dose 10 mg/kg, route oral; conditions: plasma; method in brief: as §5
[24] = test system: Rattus norvegicus; experiment: Toxicity in Sprague-Dawley rat assessed as change in urinalysis parameters at 10 to 100 mg/kg, po administered daily for 7 days; format: organism-based; design: dose 10-100 mg/kg, route oral; conditions: in vivo, 168 h; method in brief: as §4
[25] = Tmax in Sprague-Dawley rat at 100 mg/kg, po administered daily for 7 days measured on day 1; format: ADME, organism-based; design: dose 100 mg/kg, route oral; conditions: in vivo; method in brief: as §2
[26] = Tmax in Sprague-Dawley rat at 100 mg/kg, po administered daily for 7 days measured on day 7; format: ADME, organism-based; design: dose 100 mg/kg, route oral; conditions: in vivo; method in brief: as §2
[27] = AUC (0 to 24 hrs) in Sprague-Dawley rat at 30 mg/kg, po administered daily for 7 days measured on day 7; format: ADME, organism-based; design: time < 24 hr, dose 30 mg/kg, route oral; conditions: plasma; method in brief: as §5
[28] = Tmax in Sprague-Dawley rat at 30 mg/kg, po administered daily for 7 days measured on day 7; format: ADME, organism-based; design: dose 30 mg/kg, route oral; conditions: in vivo; method in brief: as §2
[29] = Tmax in Sprague-Dawley rat at 10 mg/kg, po administered daily for 7 days measured on day 1; format: ADME, organism-based; design: dose 10 mg/kg, route oral; conditions: in vivo; method in brief: as §2
[30] = test system: Rattus norvegicus; experiment: Toxicity in Sprague-Dawley rat assessed as change in clinical chemistry parameters at 10 to 100 mg/kg, po administered daily for 7 days; format: organism-based; design: dose 10-100 mg/kg, route oral; conditions: in vivo, 168 h; method in brief: as §4
[31] = test system: Rattus norvegicus; experiment: Toxicity in Sprague-Dawley rat assessed as change in organ weight at 10 to 100 mg/kg, po administered daily for 7 days; format: organism-based; design: dose 10-100 mg/kg, route oral; conditions: in vivo, 168 h; method in brief: as §4
[32] = test system: Hepatitis B virus; experiment: Antiviral activity against HBV in human HepAD38 cells assessed as intracellular viral DNA levels treated for 3 days measured on day 6 […] by RT-PCR; format: functional, organism-based
Method in brief: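 HepAD38 cells seeded at 5 x 10^5/well, grown 2-3 days with 0.3 µg/ml tetracycline, then induced by PBS wash and tetracycline/G418-free medium with or without compound at 37°C, 5% CO2. Medium changed after 3 days. Intracellular HBV DNA measured on day 6 postinduction by TaqMan real-time PCR against a plasmid standard curve, given as % of mock.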

[33] = Cytotoxicity against human HepG2(2.2.15) cells after 24 hrs by neutral red uptake assay; format: cell-based; conditions: Homo sapiens, HepG2 2.2.15, 24 h
Method in brief: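 Confluent 2.2.15 cells given nine daily treatments. Neutral red uptake read by absorbance of internalized dye 24 h after the last treatment, three cultures per concentration.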

[34] = Tmax in Sprague-Dawley rat at 10 mg/kg, po administered daily for 7 days measured on day 7; format: ADME, organism-based; design: dose 10 mg/kg, route oral; conditions: in vivo; method in brief: as §2
[35] = Selectivity index, ratio of CC50 for human HepG2 cells to EC50 for HBV
[36] = Elimination half life in Sprague-Dawley rat at 100 mg/kg, po administered daily for 7 days measured on day 1; format: ADME, organism-based; design: dose 100 mg/kg, route oral; conditions: in vivo, read-out: beta t1/2 (converted); method in brief: as §5
[37] = Selectivity index, ratio of CC50 for human HepG2(2.2.15) cells to EC50 for HBV
[38] = test system: Rattus norvegicus; experiment: Toxicity in Sprague-Dawley rat assessed as change in coagulation parameters at 10 to 100 mg/kg, po administered daily for 7 days; format: organism-based; design: dose 10-100 mg/kg, route oral; conditions: in vivo, 168 h
[39] = test system: Human immunodeficiency virus 1; experiment: Antiviral activity against HIV1 in human MT2 cells; format: functional, organism-based; method in brief: as §6

SMILES: CCCCCCCCCCCCCCCCOCCCOP(=O)(O)CO[C@H](C)Cn1cnc2c(N)ncnc21 [TENOFOVIR EXALIDEX]
- CC50 [1]: 144000 nM
- AUC(0-t) at 24 h [2]: 5.41 µg·h/mL
- Activity [3]: Non-toxic
- EC50 [4]: 1600 nM
- Activity [5]: Non-toxic
- CC50 [6]: 54000 nM
- selectivity ratio [7]: > 5.4e+06
- half-life [8]: 1.6 h
- AUC(0-t) at 24 h [9]: 0.442 µg·h/mL
- Ratio CC50/EC50 [10]: 12000
- Activity [11]: Non-toxic
- Activity [12]: Non-toxic
- Tmax [13]: 2 h
- Activity [14]: Non-toxic
- EC50 [15]: < 0.01 nM
- EC50 [16]: 12 nM
- EC50 [17]: > 18800 nM
- AUC at 24 h [18]: 8.41 µg·h/mL
- Activity [19]: Non-toxic
- AUC(0-t) at 24 h [20]: 1.83 µg·h/mL
- Activity [21]: Non-toxic
- Activity [22]: Non-toxic
- AUC at 24 h [23]: 0.435 µg·h/mL
- Activity [24]: Non-toxic
- Tmax [25]: 2 h
- Tmax [26]: 2 h
- AUC at 24 h [27]: 1.54 µg·h/mL
- Tmax [28]: 1 h
- Tmax [29]: 0.5 h
- Activity [30]: Non-toxic
- Activity [31]: Non-toxic
- EC50 [32]: 490 nM
- EC50 [33]: > 300000 nM
- Tmax [34]: 0.5 h
- Ratio CC50/EC50 [35]: 38.4
- half-life [36]: 2.5 h
- Ratio CC50/EC50 [37]: >187.5
- Activity [38]: Non-toxic

SMILES: CCCCCCCCCCCCCCCCOCCCOP(=O)(O)COCCn1cnc2c(NC3CC3)nc(N)nc21
- EC50 [39]: 0.02 nM

SMILES: CCCCCCCCCCCCCCCCOCCCOP(=O)(O)CO[C@H](CO)Cn1cnc2c(N)ncnc21
- EC50 [15]: 7 nM
